In the library only some 3.6% were active in any assay of this set; here they are far more common.
AHR activator: AHR activators, primary screen, cell-based, luminescence, luciferase reporter, human | 320,000 compounds, 2.5% hits | Aryl hydrocarbon receptor (Homo sapiens), P35869 | activation, % at 5 µM | AHR-responsive luciferase reporter cells; in the data active = activation above about 47%
HSF1 inhib: HSF1 inhibitors in luciferase reporter cells, primary screen, cell-based, NIH3T3, luminescence. NIH3T3-HGL HSE-luciferase, MG132-induced, luminescence 8 h; active compounds read low. activity change, negative = inhibition, % at 7.5 µM (by protocol). 300,000 compounds, 0.77% hits;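 active = more than half of replicate wells show activity change below -50%, luminescence cut by over half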;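 also: luciferase reports HSF-1 transcriptional activity via heat shock element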
PERK inhibitor: block of dimerizer-induced PERK translation repression, primary screen, PERK inhibitor project, CHO PERK-DD cells, SEAP luminescence, HTS; Eukaryotic translation initiation factor 2-alpha kinase 3 (Homo sapiens), Q9NZJ5; CHO PERK-DD fusion, SEAP luminescence translation reporter; inhibition, % at 5.6 µM; 220,000 compounds, 0.17% hits; AID 1416, 2008;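 active = inhibition above the mean inhibition of all tested compounds plus 3 SD, set separately per screening campaign, cut at about 2.9% in these data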;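 also: PERK kinase domain activated by AP20187 dimerizer at 100 nM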
Target sequence (Q9NZJ5 whole entry, looked up, the tested form may be a part): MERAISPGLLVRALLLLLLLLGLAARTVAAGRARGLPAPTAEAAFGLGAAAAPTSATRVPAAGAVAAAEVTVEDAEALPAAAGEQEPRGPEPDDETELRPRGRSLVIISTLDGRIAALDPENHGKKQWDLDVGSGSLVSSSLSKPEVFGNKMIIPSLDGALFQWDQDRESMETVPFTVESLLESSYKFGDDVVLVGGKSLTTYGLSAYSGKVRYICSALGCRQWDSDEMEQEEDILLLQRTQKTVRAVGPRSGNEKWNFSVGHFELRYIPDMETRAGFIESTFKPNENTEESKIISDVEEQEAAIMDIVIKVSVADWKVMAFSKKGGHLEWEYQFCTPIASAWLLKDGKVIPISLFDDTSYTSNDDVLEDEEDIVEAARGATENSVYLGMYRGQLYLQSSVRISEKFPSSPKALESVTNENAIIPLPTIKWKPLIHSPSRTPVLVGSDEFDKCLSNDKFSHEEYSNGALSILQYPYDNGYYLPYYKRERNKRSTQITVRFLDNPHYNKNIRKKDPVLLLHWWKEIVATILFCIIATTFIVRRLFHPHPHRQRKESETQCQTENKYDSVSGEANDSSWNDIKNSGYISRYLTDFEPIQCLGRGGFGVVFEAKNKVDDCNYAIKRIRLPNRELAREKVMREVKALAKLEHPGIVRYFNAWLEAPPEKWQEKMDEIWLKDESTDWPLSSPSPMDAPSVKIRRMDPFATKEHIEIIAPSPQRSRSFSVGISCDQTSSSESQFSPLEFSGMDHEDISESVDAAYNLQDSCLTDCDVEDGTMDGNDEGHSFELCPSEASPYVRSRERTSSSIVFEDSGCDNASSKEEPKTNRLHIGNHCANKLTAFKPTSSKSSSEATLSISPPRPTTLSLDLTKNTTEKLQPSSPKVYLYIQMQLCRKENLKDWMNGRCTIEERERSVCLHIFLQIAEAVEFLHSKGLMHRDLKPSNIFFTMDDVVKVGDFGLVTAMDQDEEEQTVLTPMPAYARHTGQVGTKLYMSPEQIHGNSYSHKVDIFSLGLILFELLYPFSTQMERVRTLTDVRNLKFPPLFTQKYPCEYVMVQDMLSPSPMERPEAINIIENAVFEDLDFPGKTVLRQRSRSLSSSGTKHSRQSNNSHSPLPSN
Hsp70 activator: Hsp70 transcriptional activators, primary screen, cell-based, HeLa, Hsp70 promoter luciferase, luminescence, 10 µM; HeLa Hsp70 promoter luciferase reporter; scaled: vehicle 0, proteasome-inhibitor control 100%; activation, % at 10 µM; 200,000 compounds, 0.04% hits; AID 1203, 2008;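 active = activation above the mean across all tested compounds plus 3 SD, cutoff set per campaign, cut at about 5.5% in these data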
PolyA inhibitor: polyadenylation inhibitors in yeast reporter cells, primary screen, luminescence, S. cerevisiae | 300,000 compounds, 0.02% hits | S. cerevisiae SKY197-pL101 polyadenylation reporter, beta-gal luminescence; efflux-impaired pdr1/pdr3 knockout yeast; score 100 = 6 SD above DMSO | activity score, % at 12 µM;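 active = lowest replicate activity score at least 50, where 100 means six control SD above control mean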;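 also: yeast exposed to compound for 9 h at 30 °C; higher score means more reporter readthrough which indicates perturbed polyadenylation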
STAT3 act: IL-6 driven STAT3 reporter potentiators, primary screen, U3A cells, luciferase, luminescence, MLSCN library; IL-6 STAT3-luciferase reporter; 100% = signal with IL-6 EC80 alone; activation (% of control), % at 5.6 µM; 190,000 compounds, 0.91% hits;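 active = activation above the screen-wide mean of compound activation plus 3 SD, cut at about 130% in these data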
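Material: human STAT1-deficient U3A cells with stable STAT3-luciferase reporter / Probe or stimulus: IL-6 stimulus at 33 ng/mL final / Schedule: 1 h compound pre-exposure, 6 h IL-6 stimulation, 37 °C / Technique: luminescence / Read-out basis: percent of IL-6-only median luminescence / Control set: IL-6-only high control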
AHR act confirm: AHR activators, confirmation, cell-based, luminescence, luciferase reporter, human. shares compounds with AHR activator. human cells, AHR-responsive luciferase reporter. activation, % at 9 µM. 2,300 compounds, 87% hits. AID 2845, 2010; in the data active = activation above about 49%;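 also: HepG2 hepatoma cells carrying a DRE-driven firefly luciferase reporter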
PXR counter: human PXR activators, counter-screen for AHR activator project, cell-based, luciferase luminescence; shares compounds with AHR activator; cell-based PXR reporter; activation, % at 11.6 µM; 2,300 compounds, 88% hits; in the data active = activation above about 11%;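 also: human hepatoma DPX-2 cells expressing full-length human PXR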
Each line names hits and unclear results; the compound was inactive in the other large screens (follow-up assays come after a bar, where shown).

Cc1cccc(Nc2nc(-c3ccc(F)c(C)c3)cs2)n1	AHR activator 95 (no result: PERK inhibitor, Hsp70 activator, STAT3 act) | AHR act confirm 134 | PXR counter 34
Cc1ccc(NC(=O)Nc2cnc3ccccc3c2)cc1	AHR activator 93 | AHR act confirm 104 | PXR counter 22
O=C(Nc1ccccc1C(=O)O)c1ccc2ccccc2n1	AHR activator 93.3 | AHR act confirm 130.3 | PXR counter 32.1
Cn1cc(S(=O)(=O)N2CCCC(C(=O)O)C2)cn1 (stereo unspecified)	none
CC(=O)Nc1ccc(NC(=O)C(C)OC(=O)CSCc2cccc(Cl)c2)cc1 (stereo unspecified)	none (no result: PERK inhibitor, Hsp70 activator, STAT3 act)
C=CCn1c(=O)c(C(=O)NC2CC2)c(O)c2cc(OC)c(OC)cc21	AHR activator 102 (no result: PERK inhibitor, Hsp70 activator, STAT3 act) | AHR act confirm inactive | PXR counter 30
Cc1ccc2nc(NCc3ccccc3)[nH]c2c1	AHR activator 84 | AHR act confirm 55 | PXR counter 208
COc1nc(-c2ccccc2)ncc1S(=O)(=O)c1ccccc1	none
CC(=O)c1c(C)nc(-c2ccc(Cl)cc2)nc1N	AHR activator 91.7 | AHR act confirm 129.6 | PXR counter 33.2
Cc1ccc(-c2nc(Nc3ccccc3)n[nH]2)cc1	AHR activator 121.9 (no result: HSF1 inhib, PolyA inhibitor) | AHR act confirm 110.9 | PXR counter inactive
COc1ccc2cc(CN(Cc3ccco3)Cc3nnnn3C3CCCCC3)c(=O)[nH]c2c1	none
Cc1ccc(/C=N/Nc2nc3ccccc3s2)o1	AHR activator 110.5 | AHR act confirm 113.5 | PXR counter 13.6
COc1c(C)cc(Br)cc1C(=O)Nc1cccc(NC(=O)c2ccco2)c1	none
COc1ccc(NC(=O)CNC(=O)Cc2cccc3ccccc23)c(OC)c1	none (no result: PERK inhibitor, Hsp70 activator, STAT3 act)
CC1CCC2C(=O)N(c3cccc(C(=O)Nc4ccccc4Cl)c3)C(=O)C2C1 (stereo unspecified)	none (no result: PERK inhibitor, Hsp70 activator, STAT3 act)
FCCCOc1ccc(-c2nccc(-c3ccc(F)cc3)n2)cc1	none
O=C(N=Nc1c(O)[nH]c2ccccc12)c1ccc2c(c1)OCO2	AHR activator 95 | AHR act confirm 65 | PXR counter 21
CCNC(=S)N=Nc1c(O)[nH]c2ccc(C(C)C)cc12	AHR activator 123 | AHR act confirm 72 | PXR counter 80
Nc1c(Cl)cc(C2=NCCn3nc4cc([N+](=O)[O-])ccc4c32)cc1Cl	AHR activator 118 (no result: HSF1 inhib, PERK inhibitor, Hsp70 activator, PolyA inhibitor, STAT3 act) | AHR act confirm 104 | PXR counter 54
COCCNC(=O)Nc1ccc2c(c1)N(C)C(=O)CS2	none
CC1=NN(C(N)=S)C(=O)C1N=Nc1ccccc1Cl (stereo unspecified)	none (no result: PERK inhibitor, Hsp70 activator, STAT3 act)
C=CCn1c(O)c(N=NC(=S)Nc2ccc(OC)cc2)c2ccccc21	none
CC(C)c1csc(CN2CCCC(CNC(=O)c3cccc4ccccc34)C2)n1 (stereo unspecified)	none (no result: PERK inhibitor, Hsp70 activator, STAT3 act)
Cc1ccccc1-c1cc(-c2ccccc2O)n[nH]1	AHR activator 112 | AHR act confirm 95 | PXR counter inactive
Cc1ccc(-c2csc(-c3ccncc3)n2)cc1	AHR activator 80 | AHR act confirm 96 | PXR counter inactive
CCCNC(=O)c1nnsc1Sc1ccc(Cl)cc1	none
C/C(=N\NC(=O)c1ccc(C(=O)N/N=C(\C)c2ccco2)o1)c1ccco1	AHR activator 108 (no result: PERK inhibitor, Hsp70 activator, STAT3 act) | AHR act confirm inactive | PXR counter inactive
C[C@H](CO)N1C[C@H](C)[C@@H](CN(C)S(=O)(=O)c2ccccc2)Oc2ccc(NS(=O)(=O)c3cccs3)cc2C1=O	none (no result: HSF1 inhib, PERK inhibitor, Hsp70 activator, PolyA inhibitor, STAT3 act)
O=C(Nc1ccc(F)cc1)c1nsc(Cl)c1Cl	AHR activator 83 | AHR act confirm 222 | PXR counter 40
O=C(c1ccc(Cl)s1)N1CCN(S(=O)(=O)c2ccc(Cl)cc2)CC1	none (no result: HSF1 inhib, PERK inhibitor, Hsp70 activator, PolyA inhibitor, STAT3 act)
N#C/C(=C/c1ccccc1)c1nn(CCO)c(N)c1C#N	AHR activator 120 | AHR act confirm 91
COC(=O)Cc1[nH]c(=S)[nH]c1C(=O)OC	none (no result: Hsp70 activator, STAT3 act)
CCC(C)C(=O)Nc1nc(C)c(-c2csc(Nc3cc(Cl)ccc3OC)n2)s1 (stereo unspecified)	AHR activator 85 | AHR act confirm 56 | PXR counter 30
Cc1nnc(N/N=C/c2ccc(-c3ccccc3F)o2)n1N	AHR activator 109 | AHR act confirm 75 | PXR counter 24
C=CCc1c(C)nc(C)nc1N/N=C/c1ccccc1O	none
CCOC(=O)c1sc(Nc2nc3c(OC)cccc3s2)nc1C	AHR activator 84, STAT3 act 136 | AHR act confirm 127 | PXR counter 72
[O-][n+]1onc2c3cc(-c4ccccc4)nnc3ccc21	AHR activator 88.1 | AHR act confirm 107.6
Cc1ccc(/C=C2\SC(=O)N(CCNC(=O)C3CSC4(C)CCC(=O)N34)C2=O)cc1 (stereo unspecified)	none (no result: PERK inhibitor, Hsp70 activator, STAT3 act)
N#CC1=C(N)Oc2n[nH]c(-c3ccc(F)cc3)c2C1c1ccncc1 (stereo unspecified)	AHR activator 105.6 | AHR act confirm 103.5 | PXR counter 17.7
Oc1oc(-c2ccccc2)nc1/C=N/c1nccs1	AHR activator 100 | AHR act confirm 78
COc1ccccc1CNC(=O)CCS(=O)(=O)Cc1ccc(C)cc1	none (no result: PERK inhibitor, Hsp70 activator, STAT3 act)
COc1ccc(NC(=O)c2cccc([N+](=O)[O-])c2)cc1	none
O=C(COC(=O)COc1cccc(C(F)(F)F)c1)Nc1ccc(N2CCOCC2)cc1	none (no result: HSF1 inhib, PERK inhibitor, Hsp70 activator, PolyA inhibitor, STAT3 act)
N/C(=N\c1nc2ccccc2o1)NC(=O)c1cccc(Br)c1	none (no result: Hsp70 activator, STAT3 act)
Cc1cc(N2CCOCC2)n2ncc(-c3ccc(Cl)cc3)c2n1	none (no result: HSF1 inhib, Hsp70 activator, STAT3 act)
c1ccc(-c2noc(-c3cccc4ccccc34)n2)nc1	AHR activator 103 | AHR act confirm inactive | PXR counter inactive
Cc1ccc(NC(=O)c2ccc3ccccc3n2)nc1	AHR activator 85.5, STAT3 act 153.0 | AHR act confirm 105.8 | PXR counter 18.0

Screens from PubChem.
